Published values gathered from unrelated publications.
pEC50, pIC50: −log10 of the molar value.
Read-out: cell growth or viability

SMILES	cell line	assay	conditions	measurement	value
Nc1ccc(/C=C/C(=O)N2CCc3c(oc4c(-c5ccc(F)cc5)cc(-c5ccc(C(=O)N6CCC(F)(F)CC6)nn5)cc34)C2)cn1	Pan02	CCK-8	72 h	pIC50	6.60
CC(C)(C)c1cnc(CSc2cnc(NC(=O)C3CCN(CCCCCCCCSc4cccc5c4CN(C4CCC(=O)NC4=O)C5=O)CC3)s2)o1 (stereo not drawn)	HuT78	trypan blue	1 µM, 48 h	viability	10.5%
OC(c1cc(C(F)(F)F)nc2c(C(F)(F)F)cccc12)C1CCCCN1 (stereo not drawn)	SH-SY5Y	resazurin	–	pIC50	5.10
C#Cc1nc(C2=C(C)C(OC(=O)C(C)(C)C)/C(=N\OC(=O)C(C)(C)C)C2)cs1 (stereo not drawn)	HT-1080	–	–	CC50	73 nM
CCNCCCn1c2c(c3cc(OC)c(OC)cc3c1=O)C(=O)c1cc3c(nc1-2)OCO3	SK-N-MC	MTS	72 h	pIC50	6.86
C=C(F)C(=O)N1CCN(c2nc(OC[C@@H]3CCCN3C)nc3c2CCN(c2cccc4cccc(Cl)c24)C3)C[C@@H]1CC#N	Lu-99	ATP luminescence	3D culture	pIC50	7.67
COc1cc2c3c(n(CCCN4CCOCC4)c(=O)c2cc1OC)-c1nc2c(cc1C3=O)OCO2	SK-N-MC	MTS	72 h	pIC50	6.16
CCN(CCO)CCCC(C)Nc1ccnc2cc(Cl)ccc12 (stereo not drawn)	SH-SY5Y	resazurin	–	pIC50	< 4.30
CC1(C)CCC(CN2CCN(c3ccc(C(=O)NS(=O)(=O)c4ccc(NCC5CCOCC5)c([N+](=O)[O-])c4)c(Oc4cnc5[nH]ccc5c4)c3)CC2)=C(c2ccc(Cl)cc2)C1	MM.1R	ATP luminescence	48 h	pIC50	5.13
CC(C)(C)c1cnc(CSc2cnc(NC(=O)C3CCN(CCCCCSc4cccc5c4CN(C4CCC(=O)NC4=O)C5=O)CC3)s2)o1 (stereo not drawn)	HuT78	trypan blue	0.5 µM, 48 h	viability	13.4%
O=C1C(O)=C([C@H]2CC[C@H](c3ccc(Cl)cc3)CC2)C(=O)c2ccccc21	SH-SY5Y	resazurin	–	pIC50	< 4.30
COc1cc2c3c(n(CCCNCCO)c(=O)c2cc1OC)-c1nc2c(cc1C3=O)OCO2	SK-N-MC	MTS	72 h	pIC50	6.76
Nc1ccc(/C=C/C(=O)NCc2cc3cc(-c4ccc(C(=O)N5CCC(F)(F)CC5)cc4)cc(-c4ccc(F)cc4)c3o2)cn1	Pan02	CCK-8	72 h	pIC50	5.79
[H]/N=C(\N/C(=N/[H])Nc1ccc(Cl)cc1)NC(C)C	SH-SY5Y	resazurin	–	pIC50	< 4.30
C=CC(=O)NC1CCN(c2ncc3ncnc(Nc4ccc(Oc5ccc6c(c5)ncn6C)c(C)c4)c3n2)CC1	SNU668	–	–	pEC50	7.46
